Experimental data: ChEMBL document CHEMBL1146476, “Structure-activity relationships of ring C-secotaxoids. 1. Acylative modifications” (J Nat Prod, 2004)
pIC50: −log10 of the molar value.

Experiments:
MCF7 [1] = assay: Cytotoxicity against human MCF7 cells after 72 hrs by SRB assay; format: functional, cell-based; conditions: MCF7, 72 h
MCF7 [2] = assay: Cytotoxicity against human multidrug-resistant MCF7 cells after 72 hrs by SRB assay; format: functional, cell-based; conditions: MCF7, 72 h
How it was run: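 Monolayer cultures kept in RPMI-1640 with 5% FCS, 5% NuSerum IV, 20 mM HEPES, 2 mM L-glutamine at 37 °C, 5% CO2. Cells seeded at 800-1500/well and allowed to attach 15-18 h, then given 10 concentrations spanning 5 logs (DMSO stock diluted in RPMI-1640/10 mM HEPES) for 72 h. Fixed with cold TCA, stained with 0.4% SRB, OD 570 nm. Sigmoid-Emax nonlinear regression fit.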

Q: `CC(=O)O[C@@]1([C@@H]2/C(C)=C(/OC(=O)OCc3ccccc3)C(=O)C3=C(C)[C@@H](OC(=O)[C@H](O)[C@H](CC(C)C)NC(=O)OC(C)(C)C)C[C@@](O)([C@H]2OC(=O)c2ccccc2)C3(C)C)CO[C@@H]1CCO` was tested. Which pIC50 (MCF7 [1]) did it give?
A: The pIC50 was 7.28.

Q: And the pIC50 (MCF7 [2])?
A: The pIC50 was 5.92.

Q: `CC(=O)O/C1=C(\C)[C@@H]([C@]2(OC(C)=O)CO[C@@H]2CCO)[C@H](OC(=O)c2ccccc2)[C@]2(O)C[C@H](OC(=O)[C@H](O)[C@H](CC(C)C)NC(=O)OC(C)(C)C)C(C)=C(C1=O)C2(C)C` was tested. Which pIC50 (MCF7 [1]) did it give?
A: The pIC50 was 7.74.

Q: What about the pIC50 (MCF7 [2]) of the same compound?
A: The pIC50 was 6.00.

Q: How did the pIC50 (MCF7 [1]) turn out when `CC(=O)O[C@@]1([C@@H]2/C(C)=C(/O)C(=O)C3=C(C)[C@@H](OC(=O)[C@H](O)[C@H](CC(C)C)NC(=O)OC(C)(C)C)C[C@@](O)([C@H]2OC(=O)c2ccccc2)C3(C)C)CO[C@@H]1CCO` was run?
A: Its pIC50 is 7.85.

Q: What about the pIC50 (MCF7 [2]) of the same compound?
A: Its pIC50 is 5.79.

Q: `CC(=O)O[C@H]1C(=O)[C@@]2(C)[C@H]([C@H](OC(=O)c3ccccc3)[C@]3(O)C[C@H](OC(=O)[C@H](O)[C@@H](NC(=O)c4ccccc4)c4ccccc4)C(C)=C1C3(C)C)[C@]1(OC(C)=O)CO[C@@H]1C[C@@H]2O` [PACLITAXEL] was tested. Which pIC50 (MCF7 [2]) did it give?
A: Its pIC50 is 6.45.

Q: With `CC(=O)OCC[C@H]1OC[C@@]1(OC(C)=O)[C@@H]1/C(C)=C(/OC(C)=O)C(=O)C2=C(C)[C@@H](OC(=O)[C@H](O)[C@H](CC(C)C)NC(=O)OC(C)(C)C)C[C@@](O)([C@H]1OC(=O)c1ccccc1)C2(C)C` as the compound, how does the pIC50 (MCF7 [1]) read?
A: The pIC50 was 7.44.

Q: And the pIC50 (MCF7 [2])?
A: Its pIC50 is 6.02.

Q: Which results are given for `CC(=O)O[C@@]1([C@@H]2/C(C)=C(/OC(=O)OC(C)(C)C)C(=O)C3=C(C)[C@@H](OC(=O)[C@H](O)[C@H](CC(C)C)NC(=O)OC(C)(C)C)C[C@@](O)([C@H]2OC(=O)c2ccccc2)C3(C)C)CO[C@@H]1CCOC(=O)OC(C)(C)C`?
A: pIC50 (MCF7 [1]): 7.29; pIC50 (MCF7 [2]): 6.13

Q: `CC(=O)O[C@@]1([C@@H]2/C(C)=C(/OC(=O)[C@@H](O)[C@@H](CC(C)C)NC(=O)OC(C)(C)C)C(=O)C3=C(C)[C@@H](O)C[C@@](O)([C@H]2OC(=O)c2ccccc2)C3(C)C)CO[C@@H]1CCOC(=O)C(C)(C)C` was tested. Which pIC50 (MCF7 [1]) did it give?
A: Its pIC50 is less than 5.52.

Q: And the pIC50 (MCF7 [2])?
A: The pIC50 was less than 5.52.
